From the EternaBench riboswitch data come the findings set out here.

The data set deals with MS2 coat protein. Kind of data set: apparent Kd, MS2 coat protein; higher = weaker binding; RNA-MaP array; FMN 200 µM where present. The method in brief:
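The apparent Kd is the median of filtered binding-curve fits, one per cluster, to green signal normalised to red-channel RNA signal and control-cluster median Fmax. The clusters were on Illumina sequencing chips, and stalled E. coli RNA polymerase had transcribed the designs on them. Titration used SNAP-549-labelled MS2 coat protein from 0.7 or 1.5 nM, doubling to 3 µM, without and then with constant ligand, in 100 mM Tris-HCl pH 7.5, 80 mM KCl, 4 mM MgCl2, BSA, DTT, yeast tRNA and Tween-20.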

Where [1] appears, read: designed as: OFF switch for flavin mononucleotide, no ligand.
Setting [2] is: ligand present: flavin mononucleotide, designed as: OFF switch for flavin mononucleotide.
Where [3] appears, read: designed as: ON switch for flavin mononucleotide, no ligand.
Setting [4] is: ligand present: flavin mononucleotide, designed as: ON switch for flavin mononucleotide.

With “AUCAGCUCGUCAGGAUAUACGUCACUGCGUCAGCAGUGUGGUAAGUUCACAUGAGGAUCACCCAUGUAGAAGGGACGAGCUGAU”, the “apparent Kd” value by setting is: under setting [1], 4.98 nM; under setting [2], 7.14 nM.
For “AGAAACUACGAGAAGGACAUGUGAACCUUCAACUACAUGAGGAUCACCCAUGUAGGAUAUCGUAGUUUCAGGAUCGUGAGAUCA”, the “apparent Kd” value runs as follows: under setting [1], 5.93 nM; under setting [2], 6.44 nM.
Taken in the same sequence, the figures for “CGUGUUAUCGAAGGAUAUGGAUACAUGAGGAUCACCCAUGUAUAUUUUGUGAUCAAGUUUAAGAUCCAGAAGGUCGUAUACACG” were 54.9 nM and 119 nM.
For “GCCUUACCGGUCAGGAUAUACACCCGUCACUCCUUGUAGAAGGGACAUGAGGAUCACCCAUGUACAUUACAUUC”, in that order: 27.2 nM and 26.8 nM.
Taken in the same sequence, the figures for “CCUAAACAUGAGGAUCACCCAUGUCAGGAUAUGGACCGUCUGGUGAAAUUCAGCUGGACCAGAAGGGACGUGGA” were 32.2 nM and 45.5 nM.
Regarding “GACAUGAGGAUCACCCAUGUCCAUGCAAAAGUAGUUGAGACCAGAAGGACCGUGCGGAGUGCAGGGUAGGAUAUGGAGCCCUCA”, the “apparent Kd” value is, setting by setting: under setting [3], 28.2 nM; under setting [4], 7.34 nM.
For the sequence “UUGGUACAAGGAUAUACAUGAGGAUCACCCAUGUUUGGCAUCGCGCGUAUCUCUUCAGGUAGAAGGUGUGUUGA”, the “apparent Kd” value under setting [1] stood at 22.3 nM and the “apparent Kd” value under setting [2] turned out to be 26.5 nM.
As for “GUACUACAUGAGGAUCACCCAUGUACAAAUGUACGAGGAUAUGCAUGGACGAAAGUUGGUGCAGAAGGCGUAGUAC”, the “apparent Kd” value worked out at 24.9 nM under setting [3] and 24 nM under setting [4].
Take “CCUCGUCACAUUAACAUGAGGAUCACCCAUGUCAAAAGACAUGAGGAUAUGCAUCCUAAUUGGAUGCAGAAGGCAUGGACGAGG”: the “apparent Kd” value is 474 nM under setting [3] and 36.5 nM under setting [4].
“GCACGACAUGUAGGAUAUCGAGCGCCGGGCGCUCGAGAAGGACAUGAGGAUCACCCAUGUAUUCUGAGUGACCGAGGUCUGUGC”: the “apparent Kd” value worked out at 72.9 nM under setting [1] and 594 nM under setting [2].
As for “AAUUGACACGUAGGAUAUCGAUCUAUAUUAACACGAGAAGGACGUACAUGAGGAUCACCCAUGUUUAAUGGAGUAGAUAAGUUG”, the “apparent Kd” value under setting [1] was 112 nM and the “apparent Kd” value under setting [2] was found to be 257 nM.
As to “UGCCGUUUAGGAUAUACAUGAGGAUCACCCAUGUGACACACAUAUUUUACAAAACCAUGUAGAAGGAAACGGCA”, the “apparent Kd” value reads like this: under setting [1], 104 nM; under setting [2], 512 nM.
As for “GACAUGAGGAUCACCCAUGUCCCUCCAGAAGGCUGGCGCGCGAAACCUAUCUCGGUUCCGCGCACAGAGGAUAUGGGCGGUUGG”, the “apparent Kd” value came out at 181 nM under setting [3] and 29.8 nM under setting [4].
As to “UGACUUAUAUAGAAGGGUAUGUGGGAAUUACAUGAGGAUCACCCAUGUUUUAUAGGAUAUGUAUAUAGUUUUUAAUCAAGUUUA”, the “apparent Kd” value reads like this: under setting [1], 46.3 nM; under setting [2], 37.7 nM.
Regarding “GGGUCAAUCUUUAGGUGGCGAGACUAGGAUAUGAGUGGUCCCACAUGAGGAUCACCCAUGUGUACUUAGAAGGAGUAGCGCCGU”, the “apparent Kd” value reads like this: under setting [3], 160 nM; under setting [4], 184 nM.
For “GACAUGGUCCAGAAGGGCUAUUUAUUUAAUUAUUAUUUAGAACAGCAUAGCAGGAUAUGGCUAACAUGAGGAUCACCCAUGUUC”, in that order: 21.5 nM and 12.6 nM.
Regarding “AAGGACUGAAUAAUAAGUAGAAAUACAUGAGGAUCACCCAUGUAGGAUAUCGUCAGGAAUACUGACGAGAAGGACAUACAGUCC”, the “apparent Kd” value was 13.6 nM under setting [1] and 16.7 nM under setting [2].
For “UGUCUAUUUGAAGGAUAUCUAAGCAUAAACCGGAGAGAAGGUCAAUUAUACAUGAGGAUCACCCAUGUUGAGAUUGAUGGGUUU”, in that order: 16.2 nM and 18.4 nM.
Taken in the same sequence, the figures for “ACCGGAGCAGGAUAUACAUGAGGAUCACCCAUGUGAGCCACACAGCUACUAUAUGCAAGUAGAAGGGCUCGGGU” were 74.2 nM and 120 nM.
For the sequence “UCAACCAGCGCCGGUUGAACAUGAGGAUCACCCAUGUACUCCAGAAGGCCGCCCAAGAACGGAGUGGAGGAUAUGGAAGUUCUC”, the “apparent Kd” value runs as follows: under setting [3], 75.7 nM; under setting [4], 39.9 nM.
Taken in the same sequence, the figures for “ACCUGGACCACAGGAUAUCCCAAUGUUUUACAGGGAGAAGGGUGAGAGUAUGACAUGAGGAUCACCCAUGUUGUCCAGGCGGAA” were 442 nM and 191 nM.
As to “GGUUGUCAUAGUCAUCCUUUCCGUACAUGAGGAUCACCCAUGUAGGAUAUGCUACUCACAGAGUAGCAGAAGGGCGUGUGUCUU”, the “apparent Kd” value worked out at 19 nM under setting [1] and 19.6 nM under setting [2].
For the sequence “UCAGGCUUCGAGAAGGACAUGAGGAUCACCCAUGUGCGUGUGAAGCAGCCGUGAGGCUGCAUCAUGUAGGAUAUCGGAGUCUGU”, the “apparent Kd” value runs as follows: under setting [1], 92.3 nM; under setting [2], 554 nM.
Regarding “ACACGGAAGUCAGGAUAUGUAUCAGCACGAUUGUUACAUGAGGAUCACCCAUGUUUCACGGGCCAACAGAAGGGACAGGGUGGC”, the “apparent Kd” value runs as follows: under setting [3], 23.6 nM; under setting [4], 7.82 nM.
Regarding “AAUAUGAGCUGGUUAUAAAACCUGACAUGAGGAUCACCCAUGUAGGAUAUCAGCACGAUAAGUGCUGAGAAGGACAUCCAGCUC”, the “apparent Kd” value under setting [1] came out at 13.4 nM and the “apparent Kd” value under setting [2] amounted to 14 nM.
For the sequence “ACUAGAUGCGUGAAAUAACACAUGAGGAUCACCCAUGUGACACAGGAUAUAACCAGAUCAGAAAGUUAGAAGGGUGAGCACGCA”, the “apparent Kd” value is 39.2 nM under setting [3] and 21.2 nM under setting [4].
Taken in the same sequence, the figures for “GUAUGAGCGAUAGGAUAUACUGAGAUUGAAUGGGUAGAAGGAUCUCUUGUGGGAAAGACAUGAGGAUCACCCAUGUCACGGACC” were 186 nM and 100 nM.
On to “AUGGUACAUGAGGAUCACCCAUGUUAGGAUAUCGCGUGAGGUAAAACUUACACACACACGAGAAGGGACGACAU”, for which the “apparent Kd” value turned out to be 65.2 nM under setting [1] and 46.7 nM under setting [2].
“GUCAGCUCGUCAGGAUAUACGUCACUGCUUCGGCAGUGUGGUAAGAUCACAUGAGGAUCACCCAUGUAGAAGGGACGAGCUGAG”: the “apparent Kd” value is, setting by setting: under setting [1], 13.3 nM; under setting [2], 296 nM.
With “GUGACCCAUUAACAGUUACCACAUGAGGAUCACCCAUGUGCGAAGGAUAUAGACUGCUAUGCGUGCUAGAAGGUCGCGCGUGGC”, the “apparent Kd” value reads like this: under setting [1], 6.32 nM; under setting [2], 6.63 nM.
For “UAACCUCGCGUCAGGAUAUGCGAGGACUGUGACGUGCAGAAGGGACAUGAGGAUCACCCAUGUGAAAGAAUUAA”, in that order: 25.2 nM and 25.4 nM.
For “CUGAUGUGAGGAUAUGUGAUCUGCCUUCUAUGUAGAUGAUCACAGAAGGCACAUGAGGAUCACCCAUGUAGAUC”, in that order: 85.9 nM and 94.3 nM.
On to “ACGUUAAUUCGAGGAUAUCGGUGAUAUAAUUUACGAGAAGGCGAUAAUUGUGAUAAACUUAUAGACAUGAGGAUCACCCAUGUA”, for which the “apparent Kd” value is 42.6 nM under setting [3] and 39.2 nM under setting [4].
As for “UGAUAGGACAGAGGAUAUACGUGCUAGAGAUACUAGCAAAUAAUCCUUACAUGAGGAUCACCCAUGUAGAAGGCUGUCCUAUCU”, the “apparent Kd” value came to 19.3 nM under setting [1] and 47.4 nM under setting [2].
In the case of “UGGUCAUCAUCAGGAUAUUAACGUGGGCUACAUUAAGAAGGGAUAGUGGGAGAGGAUGUGAAACAUGAGGAUCACCCAUGUUGU”, the “apparent Kd” value reads like this: under setting [3], 13.3 nM; under setting [4], 10.6 nM.
In the case of “AGAAACUACGAGAAGGACAUAUGGUUCUUCAGUUACAUGAGGAUCACCCAUGUAGGAUAUCGUAGUUUCAGGAUCGUGAGAUCA”, the “apparent Kd” value by setting is: under setting [1], 7.33 nM; under setting [2], 21.7 nM.
For “UACGGACAUGAGGAUCACCCAUGUGAGGAUAUCGAUAACGAUAGCAUAAUAUAAACGGCGAGAAGGCACAGCGU”, in that order: 32.6 nM and 45.8 nM.
Take “GACUGAUUACAGAAGGUGUAAGACAUGAGGAUCACCCAUGUGUAAAAGGGUAUAUUUGAAUAUAACAAGGAUAUGUUUUAAUCA”: the “apparent Kd” value was 75.1 nM under setting [3] and 49.3 nM under setting [4].
As for “AACAUGUGAGGAUAUUUAAGAAAAGAAAAGAAAGAAAAGAAAAAGAAGGCACAUGAGGAUCACCCAUGUAAGAA”, the “apparent Kd” value is, setting by setting: under setting [1], 24.8 nM; under setting [2], 35.9 nM.
For the sequence “CUGAGGUCAGGAUAUGCAUGGCGGGACUUGCGUCGUGGCGUGGAGAAGGGACAUGAGGAUCACCCAUGUGGAGU”, the “apparent Kd” value by setting is: under setting [1], 79 nM; under setting [2], 54.2 nM.
Turning to “GUAAUCAGUAAUAAAAGCCCGGGCGCAGAAGGCCAGACACAUGAGGAUCACCCAUGUAUCCCUAUGGAGGAUAUGUGUCACGUG”, the “apparent Kd” value under setting [3] is 72.8 nM and the “apparent Kd” value under setting [4] amounted to 22.9 nM.
As to “GGAUAGGACAGAGGAUAUACGUCCUAGAGAUACUAGCAAAAUUUCCUCACAUGAGGAUCACCCAUGUAGAAGGCUGUCCUAUCG”, the “apparent Kd” value reads like this: under setting [1], 12.6 nM; under setting [2], 141 nM.
Taken in the same sequence, the figures for “CAGAUCGGCGCAGGAUAUGUCGACAUGAGGAUCACCCAUGUAAACCUUGUCUGGUCCGGUGUGUGACAGAAGGGUGUCGGCCAU” were 31.5 nM and 30.9 nM.
For the sequence “GCAGGUUAAGUCAGGAUAUACCUAUGGAUACAUAGGUAGAAGGGACAUGAGGAUCACCCAUGUGACUCACCUGC”, the “apparent Kd” value under setting [1] is 27.9 nM and the “apparent Kd” value under setting [2] turned out to be 57.6 nM.
Take “AUCCGGCGUGUAGGAUAUGGAACCGAUUAGGAUCCAGAAGGACAUGAGGAUCACCCAUGUACAUGUAAACAGUCAUCACCGGAA”: the “apparent Kd” value runs as follows: under setting [1], 10.9 nM; under setting [2], 65.3 nM.
For “UAUAUGUCAGGAUAUUAAUUAAAAUGGAAUUUAGUUUUAAUUAAGAAGGGACAUGAGGAUCACCCAUGUUCCUC”, in that order: 20.9 nM and 128 nM.
On to “GUAGCUAUCGGAGGAUAUUCAUACCGGAAAAGGACAUGAGGAUCACCCAUGUGGCGAAAGCCUUGGGAGAAGGCCGAUAGCUAC”, for which the “apparent Kd” value was determined as 94.2 nM under setting [3] and 6.77 nM under setting [4].
For “GUAGCAUACAGAGGAUAUCUUUACCGGAAACGGACAUGAGGAUCACCCAUGUGGCGAAAGCCUAGGGAGAAGGCUGAAUGCUAC”, in that order: 11.6 nM and 12.3 nM.
